The results in this text go back to ChEMBL document CHEMBL4304819, “Natural product pectolinarigenin exhibits potent anti-metastatic activity in colorectal carcinoma cells in vitro and in vivo” (2019).

Calls of active or inactive are those of the source. The rule behind the calls is not given here.

The subject of assay [1] is SW48. In words: Antiproliferative activity against human SW48 cells assessed as reduction in cell viability up to 40 uM by MTT assay. Type of assay: functional, cell-based. To be noted: TDE = time-dependent effect. The procedure, abridged: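 Exponentially growing cells (2–6 × 10^3 per well) seeded in 96-well plates for 24 h, then exposed to 0, 2.5, 5, 10, 20, 40 µM for 24, 48 and 72 h. MTT (5 mg/mL stock) added 2–4 h at 37 °C; formazan dissolved in DMSO, absorbance at 570 nm. Three independent experiments.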
In general terms: Tetrazolium assays rely on reduction of a dye to a coloured formazan, in cell work by metabolically active cells.

The test system of assay [2] is CT26. In words: Inhibition of colony formation in mouse CT26 cells assessed as reduction in size of colonies up to 40 uM incubated for 24 hrs supplemented with fresh medium containing compound every 3 days for 12 days by crystal violet staining-based microscopic analysis. It is filed as functional, cell-based. In outline: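 400–800 cells per well seeded in 6-well plates; after 24 h, PEC (0–40 μM) added. Medium with or without compound replaced every three days for 12 days. Colonies washed in cold PBS, fixed in methanol, stained 15 min with 0.5% crystal violet and counted under a microscope. Mean ± SD of three experiments.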

In assay [3] the test system is HCT-116. Kind of assay: Induction of apoptosis in human HCT116 cells assessed as appearance of condensed nuclei up to 40 uM after 48 hrs by Hoechst 33258 staining-based fluorescent microscopic analysis. Type of assay: functional, cell-based. The procedure, abridged:
(§1)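 Cells (1–2 × 10^5 per well) plated on 18-mm coverslips in six-well plates for 24 h, treated at various concentrations for 48 h, washed with cold PBS, fixed 15 min in 4% paraformaldehyde, stained with Hoechst 33258 (5 μg/ml); condensed/fragmented nuclei scored by fluorescence microscopy (10×); stained positive cells, mean ± SD of three experiments.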

In assay [4] the test system is CT26. In words: Induction of apoptosis in mouse CT26 cells assessed as appearance of condensed nuclei up to 40 uM after 48 hrs by Hoechst 33258 staining-based fluorescent microscopic analysis. It is filed as functional, cell-based. In outline: as §1
Assay [5] has as its system CT26. In words: Induction of apoptosis in mouse CT26 cells assessed as viable cells at 10 uM after 48 hrs by Annexin V-FITC/propidium iodide staining-based flow cytometric analysis (reference value: 88.9 %). It is filed as functional. The settings on record: CT26, 48 h, read-out: Activity. The procedure, abridged:
(§2)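 CT26 cells seeded at 1–2 × 10^5 per well in six-well plates for 24 h, then exposed to PEC (0–40 μM) for 24 or 48 h. Cells harvested, washed twice in cold PBS, stained with Annexin V-FITC/PI and read by flow cytometry. Early apoptotic = Annexin V+ only; late apoptotic = Annexin V+/PI+. Mean ± SD of three experiments.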
Background: Flow cytometry measures light scatter and fluorescence of single cells or particles in a stream.

For assay [6], the system named is CT26. Kind of assay: Induction of apoptosis in mouse CT26 cells assessed as viable cells at 20 uM after 48 hrs by Annexin V-FITC/propidium iodide staining-based flow cytometric analysis (reference value: 88.9 %). Type of assay: functional. The settings on record: CT26, 48 h, read-out: Activity. In outline:
as §2

For assay [7], the system named is CT26. In words: Induction of apoptosis in mouse CT26 cells assessed as late apoptotic cells at 20 uM after 48 hrs by Annexin V-FITC/propidium iodide staining-based flow cytometric analysis (reference value: 6.49 %). Type of assay: functional. In outline:
as §2

The test system of assay [8] is CT26. In words: Induction of apoptosis in mouse CT26 cells assessed as necrotic cells at 20 uM after 48 hrs by Annexin V-FITC/propidium iodide staining-based flow cytometric analysis (reference value: 1.80 %). Type of assay: functional. In outline: as §2
The subject of assay [9] is CT26. Kind of assay: Induction of apoptosis in mouse CT26 cells assessed as early apoptotic cells at 40 uM after 48 hrs by Annexin V-FITC/propidium iodide staining-based flow cytometric analysis (reference value: 2.84 %). It is filed as functional. In outline: as §2
Assay [10] concerns HCT-116. In words: Induction of apoptosis in human HCT116 cells assessed as viable cells at 10 uM after 48 hrs by Annexin V-FITC/propidium iodide staining-based flow cytometric analysis (reference value: 86.7 %). Type of assay: functional. To be noted: HCT-116, 48 h, read-out: Activity. The procedure, abridged: (§3)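 Cells (1–2 × 10^5 per well) seeded in six-well plates 24 h, treated at 0–40 μM for 24 h or 48 h, harvested, washed twice in cold PBS, stained with Annexin V-FITC/PI and analysed by flow cytometry; early (Annexin V only) and late (Annexin V and PI) apoptotic fractions quantified; three experiments.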

Assay [11] concerns HCT-116. Kind of assay: Induction of apoptosis in human HCT116 cells assessed as early apoptotic cells at 10 uM after 48 hrs by Annexin V-FITC/propidium iodide staining-based flow cytometric analysis (reference value: 1.23 %). Type of assay: functional. In outline:
as §3

Assay [12] relates to HCT-116. Kind of assay: Induction of apoptosis in human HCT116 cells assessed as viable cells at 20 uM after 48 hrs by Annexin V-FITC/propidium iodide staining-based flow cytometric analysis (reference value: 86.7 %). It is filed as functional. The settings on record: HCT-116, 48 h, read-out: Activity. In outline:
as §3

Assay [13] deals with HCT-116. Kind of assay: Induction of apoptosis in human HCT116 cells assessed as early apoptotic cells at 20 uM after 48 hrs by Annexin V-FITC/propidium iodide staining-based flow cytometric analysis (reference value: 1.23 %). It is filed as functional. The procedure, abridged:
as §3

Assay [14] has as its system HCT-116. Kind of assay: Induction of apoptosis in human HCT116 cells assessed as late apoptotic cells at 20 uM after 48 hrs by Annexin V-FITC/propidium iodide staining-based flow cytometric analysis (reference value: 3.87 %). Type of assay: functional. The procedure, abridged: as §3
In assay [15] the test system is HCT-116. In words: Induction of apoptosis in human HCT116 cells assessed as early apoptotic cells at 40 uM after 48 hrs by Annexin V-FITC/propidium iodide staining-based flow cytometric analysis (reference value: 1.23 %). It is filed as functional. The procedure, abridged:
as §3

Assay [16] deals with HCT-116. In words: Induction of apoptosis in human HCT116 cells assessed as late apoptotic cells at 40 uM after 48 hrs by Annexin V-FITC/propidium iodide staining-based flow cytometric analysis (reference value: 3.87 %). Type of assay: functional. In outline:
as §3

Assay [17] has as its system HCT-116. Kind of assay: Induction of apoptosis in human HCT116 cells assessed as decrease in pro-caspase-3 expression up to 40 uM after 48 hrs by Western blot analysis. Type of assay: functional, cell-based. In outline: (§4)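 Cells treated 48 h at 0, 10, 20 and 40 μM, washed in cold PBS, lysed in RIPA; protein equalized by Lowry assay, resolved by SDS-PAGE, transferred to PVDF, blocked 1 h at 37 °C, primary antibody overnight at 4 °C, secondary 1 h, ECL detection, densitometry. β-actin loading control.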
(In western blotting, separated proteins are transferred to a membrane and probed.)

Assay [18] concerns HCT-116. Kind of assay: Antiinvasive activity against human HCT116 cells after 48 hrs by crystal violet staining based light microscopic analysis. Type of assay: functional, cell-based. The procedure, abridged: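 Transwell membrane upper surface coated with Matrigel diluted 1:5 in serum-free medium. 5 × 10^4 cells in serum-free medium in upper part, 10% FBS medium below, treated with various concentrations for 48 h. Non-invading cells removed; underside cells fixed in methanol, stained with 0.5% crystal violet, counted by light microscopy; expressed as % inhibition versus untreated.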

For assay [19], the system named is CT26. Kind of assay: Antimetastatic activity against mouse CT26 cells assessed as inhibition of MMP-9 expression after 48 hrs by Western blot analysis. It is filed as functional, cell-based. The procedure, abridged:
as §4

The subject of assay [20] is CT26. In words: Antitumor activity against mouse CT26 cells allografted in Balb/c mouse assessed as inhibition of Ki-67 positive cells in tumour tissue at 25 to 50 mg/kg, ip administered daily for 14 days starting from 6 days post implantation by immunohistochemical analysis. It is filed as functional, organism-based. The procedure, abridged:
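Female BALB/c mice (6–8 weeks) injected ip with 5 × 10^5 CT26 cells; from day 6, randomized (eight per group) to ip vehicle, 25 or 50 mg/kg once daily for 14 days. Abdominal circumference and body weight every 3 days; abdominal nodules counted by eye and weighed; spleens assessed; paraffin tumour sections immunostained (Ki-67, MMP-9, p-Stat3) with DAB detection.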

Assay [21] deals with CT26. Kind of assay: Antimetastatic activity against mouse CT26 cells allografted in Balb/c mouse assessed as increase in infiltration of CD8+ T cells in blood at 25 mg/kg, ip administered daily for 14 days starting from 6 days post implantation flow cytometric analysis (reference value: 1.35 %). It is filed as functional.

For the molecule `COc1ccc(-c2cc(=O)c3c(O)c(OC)c(O)cc3o2)cc1` [PECTOLINARIGENIN], the figures for the inhibition entry in [1], in [18] and in assay [19] were “Tde”, “Dose-dependent effect” and “Dose-dependent effect”, respectively. The inhibition entry in [2] and in [20] was “Active” throughout. The outcome in assay [3], in [4] and in assay [17] was Active. The viability at 10 µM in assay [5] was determined as 77.1%; in [10], 85.1%. The viability at 20 µM in assay [6] was 77.5%; in assay [12] it was 79.2%. Also, the Activity is 12.4% in assay [7]; 1.94% in assay [8]; 16.2% in [9]; 5.08% in assay [11]; 8.86% in assay [13]; 7.36% in [14]. Further, the Activity was determined as 9.42% in [15], 9.67% in assay [16] and 2.59% in assay [21].
